# In ChEMBL document CHEMBL4706774, “Creation of Fluorescent RXR Antagonists Based on CBTF-EE and Application to a Fluorescence Polarization Binding Assay” (ACS Med Chem Lett, 2021):
# Active and inactive are the calls of the source. The rule behind the calls is not given here.
# How the values were obtained:
# [1] = Fluorescence property of compound in MeOH assessed as molar extinction coefficient by UV-visible spectrophotometric method; assay type: physicochemical
# [2] = Fluorescence property of compound in EtOH assessed as molar extinction coefficient by UV-visible spectrophotometric method; assay type: physicochemical
# [3] = Fluorescence property of compound in MeOH assessed as quantum yield by UV-visible spectrophotometric method; assay type: physicochemical
# [4] = target: T1, Retinoic acid receptor RXR-alpha (Homo sapiens, UniProt P19793); test: Binding affinity to human RXRalpha-LBD (224 to 462 residues) expressed in Escherichia coli BL21(DE3) incubated for 2 hrs by fluorescence assay
# T1 sequence (P19793 whole entry): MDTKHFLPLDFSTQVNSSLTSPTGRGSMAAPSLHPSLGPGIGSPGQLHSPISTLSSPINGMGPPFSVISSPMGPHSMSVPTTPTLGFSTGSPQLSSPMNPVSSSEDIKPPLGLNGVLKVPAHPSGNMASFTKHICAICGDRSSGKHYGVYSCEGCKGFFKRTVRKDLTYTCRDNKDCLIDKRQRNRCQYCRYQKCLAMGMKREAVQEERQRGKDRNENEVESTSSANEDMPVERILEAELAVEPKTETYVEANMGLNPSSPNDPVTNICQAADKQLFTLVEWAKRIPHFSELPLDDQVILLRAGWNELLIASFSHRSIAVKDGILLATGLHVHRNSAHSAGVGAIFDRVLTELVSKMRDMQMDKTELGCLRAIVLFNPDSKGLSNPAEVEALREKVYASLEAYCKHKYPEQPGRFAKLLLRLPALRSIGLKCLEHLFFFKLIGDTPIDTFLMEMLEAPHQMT
# [5] = Fluorescence property of compound in EtOH assessed as quantum yield by UV-visible spectrophotometric method; assay type: physicochemical
# [6] = target: T2, Retinoic acid receptor RXR-alpha (Homo sapiens) (UniProt P19793); test: Antagonist activity against human RXRalpha expressed in COS1 cells incubated for 18 hrs by SEAP reporter gene assay; assay type: cell-based; settings: COS-1, filed as antagonist
# T2 sequence (whole entry): T1 sequence (P19793 whole entry)
# [7] = Fluorescence property of compound in EtOH assessed as excitation wavelength by UV-visible spectrophotometric method; assay type: physicochemical
# [8] = Fluorescence property of compound in MeOH assessed as emission wavelength by UV-visible spectrophotometric method; assay type: physicochemical
# Outline: (§1)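 Fluorescence excitation and emission spectra recorded on the compound at 1 μM in MeOH solution. Maxima of excitation and emission taken from these spectra.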
# [9] = Fluorescence property of compound in MeOH assessed as excitation wavelength by UV-visible spectrophotometric method; assay type: physicochemical; outline: as §1
# [10] = Fluorescence property of compound in EtOH assessed as emission wavelength by UV-visible spectrophotometric method; assay type: physicochemical
# [11] = target: T1, Retinoic acid receptor RXR-alpha; test: Binding affinity to human RXRalpha-LBD (224 to 462 residues) expressed in Escherichia coli BL21(DE3) incubated for 1 hr by fluorescence polarization assay
Activity [1],Activity [2],Activity [3],Kd [4] [nM],Activity [5],Activity [6],Activity [7] [nm],Activity [8] [nm],Activity [9] [nm],Activity [10] [nm],Kd [11] [nM],SMILES
6.7 10^3L/mol,8.4 10^3L/mol,0.224,629,0.237,Active,461,530,464,527,–,CC1(C)CCC(C)(C)c2cc(-n3c(C(F)(F)F)nc4cc(C(=O)O)ccc43)c(OCCOCCNc3ccc([N+](=O)[O-])c4nonc34)cc21
2.8 10^4L/mol,2.8 10^4L/mol,0.349,761,0.471,Active,499,508,499,509,375,CC1=CC(C)=[N+]2C1=C(c1ccc(C(=O)NCCOCCOc3cc4c(cc3-n3c(C(F)(F)F)nc5cc(C(=O)O)ccc53)C(C)(C)CCC4(C)C)cc1)c1c(C)cc(C)n1[B-]2(F)F
